According to PMC6959494 (Egyptian journal of chemistry, 2018):
Values after ≈ are worked out from the molar mass of the structure shown. Read-outs that look alike come from different tables or passages of the source.

What was measured:
P. aeruginosa PheRS = P. aeruginosa PheRS (Pseudomonas aeruginosa, UniProt Q9I0A3); assay: tRNA aminoacylation scintillation proximity assay, P. aeruginosa PheRS; type: biochemical
Outline: (§1)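 E. coli tRNA was added and incubated 1 h at 37 °C, then stopped with EDTA. Poly-L-lysine yttrium silicate SPA beads in citric acid were added for 1 h before scintillation counting. DMSO-only controls were included, and IC50 came from a sigmoidal dose-response fit.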

[1] = system: S. aureus SH1000 sensitive strain; assay: MIC against S. aureus SH1000 sensitive strain; type: cell-based, Staphylococcus aureus; details: for MIC: Staphylococcus aureus, read-out: MIC S. aureus Sensitive SH1000
S. pneumonia PheRS = S. pneumonia PheRS (Streptococcus pneumoniae, UniProt Q97S36); assay: tRNA aminoacylation scintillation proximity assay, S. pneumonia PheRS; type: biochemical
Chain of S. pneumonia PheRS (Q97S36 whole entry): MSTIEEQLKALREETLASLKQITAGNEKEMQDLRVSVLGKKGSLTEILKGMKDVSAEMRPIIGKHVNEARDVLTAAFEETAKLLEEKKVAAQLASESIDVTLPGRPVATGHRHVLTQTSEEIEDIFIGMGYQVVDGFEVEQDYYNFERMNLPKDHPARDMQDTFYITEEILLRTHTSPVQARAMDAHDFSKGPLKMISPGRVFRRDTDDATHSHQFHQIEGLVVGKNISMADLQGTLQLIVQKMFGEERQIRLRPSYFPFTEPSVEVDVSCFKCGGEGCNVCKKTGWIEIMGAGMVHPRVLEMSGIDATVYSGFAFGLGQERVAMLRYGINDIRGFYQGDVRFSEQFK
Chain of S. pneumonia PheRS (Q97S34 whole entry, further chain): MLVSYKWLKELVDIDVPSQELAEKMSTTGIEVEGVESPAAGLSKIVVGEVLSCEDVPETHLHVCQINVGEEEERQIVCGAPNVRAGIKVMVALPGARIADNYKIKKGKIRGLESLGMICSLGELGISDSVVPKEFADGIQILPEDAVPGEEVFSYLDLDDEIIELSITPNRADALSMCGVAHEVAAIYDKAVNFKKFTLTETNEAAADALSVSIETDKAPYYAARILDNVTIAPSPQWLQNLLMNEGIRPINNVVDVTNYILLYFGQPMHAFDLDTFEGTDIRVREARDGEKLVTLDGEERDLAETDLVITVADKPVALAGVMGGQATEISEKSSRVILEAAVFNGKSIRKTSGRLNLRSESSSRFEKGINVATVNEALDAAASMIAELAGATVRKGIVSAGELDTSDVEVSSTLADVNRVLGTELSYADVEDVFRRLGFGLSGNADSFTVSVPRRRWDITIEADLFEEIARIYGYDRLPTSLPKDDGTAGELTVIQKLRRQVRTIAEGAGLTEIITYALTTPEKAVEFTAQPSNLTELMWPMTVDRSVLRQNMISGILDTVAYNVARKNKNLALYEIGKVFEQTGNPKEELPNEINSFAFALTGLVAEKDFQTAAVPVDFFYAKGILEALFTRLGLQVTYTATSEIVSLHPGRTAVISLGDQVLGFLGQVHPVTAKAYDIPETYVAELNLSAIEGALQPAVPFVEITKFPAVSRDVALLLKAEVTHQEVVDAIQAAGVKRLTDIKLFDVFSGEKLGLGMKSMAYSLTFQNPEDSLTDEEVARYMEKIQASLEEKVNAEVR
Outline: as §1

[2] = system: E. faecalisATCC 29212 sensitive; assay: MIC by microbroth dilution; type: cell-based, Enterococcus faecalis
Outline: (§2)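 Broth microdilution per international standard ISO […]. The panel covered clinical isolates and NCTC/ATCC control organisms, including resistant phenotypes, and ampicillin was run alongside as comparator.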

[3] = system: S.enteritidis8204 sensitive; assay: MIC by microbroth dilution; type: cell-based, Salmonella enteritidis
Outline: as §2

[4] = system: E. coli ATCC 25922 sensitive; assay: MIC by microbroth dilution; type: cell-based
Outline: as §2

[5] = system: P. aeruginosa ATCC 27853 sensitive; assay: MIC by microbroth dilution; type: cell-based, Pseudomonas aeruginosa
Outline: as §2

[6] = system: P. mirabilis NCTC 10975 sensitive; assay: MIC by microbroth dilution; type: cell-based, Proteus mirabilis
Outline: as §2

[7] = system: S. aureus NCTC 12493 mecA resistant; assay: MIC by microbroth dilution; type: cell-based
Outline: as §2

[8] = system: K. pneumoniae 21856 sensitive; assay: MIC by microbroth dilution; type: cell-based, Klebsiella pneumoniae
Outline: as §2

[9] = system: E. faecalis NCTC 12201 vanA resistant; assay: MIC by microbroth dilution; type: cell-based, Enterococcus faecalis
Outline: as §2

A.baumannii572 sensitive = assay: MIC by microbroth dilution; type: cell-based, Acinetobacter baumannii
Outline: as §2

[10] = system: B.cepacia NCTC 10661 sensitive; assay: MIC by microbroth dilution; type: cell-based
Outline: as §2

[11] = system: S. aureus ATCC 29213 sensitive; assay: MIC by microbroth dilution; type: cell-based
Outline: as §2

[12] = system: E. faecalis ATCC 51299 vanB resistant; assay: MIC by microbroth dilution; type: cell-based, Enterococcus faecalis
Outline: as §2

[13] = system: E. faecium 16568 sensitive; assay: MIC by microbroth dilution; type: cell-based; details: Enterococcus faecium
Outline: as §2

[14] = system: the tested bacteria (variety of clinically important pathogens); assay: MIC by microbroth dilution, summary in text for the panel of pathogens; type: cell-based; details: read-out: MIC, no inhibitory activity
[15] = system: E. faecalis sensitive and vanA and vanB resistant strains; assay: MIC by microbroth dilution, summary in text for E. faecalis strains; type: cell-based; details: Enterococcus faecalis, read-out: moderate inhibitory activity (MIC)
Outline: as §2

[16] = Enterococcus faecalis, ATCC29212
[17] = Pseudomonas aeruginosa, ATCC27853
[18] = Staphylococcus aureus, NCTC12493
[19] = Enterococcus faecalis, NCTC12201
[20] = Staphylococcus aureus, ATCC29213
[21] = Enterococcus faecalis, ATCC51299

Chain of P. aeruginosa PheRS (Q9I0A3 whole entry): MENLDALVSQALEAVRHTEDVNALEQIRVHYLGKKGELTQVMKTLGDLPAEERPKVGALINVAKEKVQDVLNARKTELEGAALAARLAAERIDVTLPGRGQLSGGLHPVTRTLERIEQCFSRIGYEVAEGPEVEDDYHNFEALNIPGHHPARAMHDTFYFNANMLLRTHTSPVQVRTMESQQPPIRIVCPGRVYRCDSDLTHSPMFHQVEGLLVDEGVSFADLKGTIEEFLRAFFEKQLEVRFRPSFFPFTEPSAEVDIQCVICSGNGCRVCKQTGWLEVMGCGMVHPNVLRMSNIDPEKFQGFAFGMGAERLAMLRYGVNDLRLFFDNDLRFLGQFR
Chain of P. aeruginosa PheRS (Q9I0A4 whole entry partner): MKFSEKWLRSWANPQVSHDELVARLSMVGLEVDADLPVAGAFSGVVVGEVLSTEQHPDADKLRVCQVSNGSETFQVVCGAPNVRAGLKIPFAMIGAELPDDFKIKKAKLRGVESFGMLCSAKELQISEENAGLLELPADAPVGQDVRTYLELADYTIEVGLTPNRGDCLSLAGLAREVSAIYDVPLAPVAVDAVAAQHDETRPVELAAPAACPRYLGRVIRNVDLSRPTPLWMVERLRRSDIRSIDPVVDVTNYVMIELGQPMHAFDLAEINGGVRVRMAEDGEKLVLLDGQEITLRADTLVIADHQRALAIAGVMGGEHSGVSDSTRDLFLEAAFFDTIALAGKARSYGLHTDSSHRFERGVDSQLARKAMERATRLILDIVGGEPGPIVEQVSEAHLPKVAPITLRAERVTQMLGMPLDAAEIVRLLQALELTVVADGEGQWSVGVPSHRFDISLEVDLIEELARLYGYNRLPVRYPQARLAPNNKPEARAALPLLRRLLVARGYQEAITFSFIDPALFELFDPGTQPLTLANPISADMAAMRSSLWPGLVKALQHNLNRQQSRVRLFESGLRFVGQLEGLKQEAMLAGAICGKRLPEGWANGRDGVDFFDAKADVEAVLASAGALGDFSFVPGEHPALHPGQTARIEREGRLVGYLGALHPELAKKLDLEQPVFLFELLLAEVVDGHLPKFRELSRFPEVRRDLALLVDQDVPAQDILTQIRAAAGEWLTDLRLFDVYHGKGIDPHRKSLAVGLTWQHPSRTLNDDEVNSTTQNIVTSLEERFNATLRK

COc1cc(OC)cc(C(=O)Nc2nnc(CCn3cnc4ccccc43)s2)c1 [11a, N-(5-(2-(1H-benzimidazol-1-yl)ethyl)-1,3,4-thiadiazol-2-yl)-3,5-dimethoxybenzamide]
IC50 (P. aeruginosa PheRS): 742 µM
MIC [1]: > 128 µg/mL
IC50 (S. pneumonia PheRS): 345 µM

O=C(Nc1nnc(CCn2cnc3ccccc32)s1)c1ccc(F)cc1 [11b, N-(5-(2-(1H-benzimidazol-1-yl)ethyl)-1.3.4-thiadiazol-2-yl)-4fluorobenzamide]
MIC ([2]; E. faecalis ATCC 29212 sensitive): 64 µg/mL (≈ 174 µM)
MIC ([3]; S.enteritidis8204 sensitive): >128 µg/mL
MIC ([4]; E. coli ATCC 25922 sensitive): >128 µg/mL
MIC ([5]; P. aeruginosa ATCC 27853 sensitive): >128 µg/mL
MIC ([6]; P. mirabilis NCTC 10975 sensitive): >128 µg/mL
MIC ([7]; S. aureus NCTC 12493 mecA resistant): 128 µg/mL (≈ 348 µM)
MIC ([8]; K. pneumoniae 21856 sensitive): >128 µg/mL
MIC ([9]; E. faecalis NCTC 12201 vanA resistant): 32 µg/mL (≈ 87.1 µM)
IC50 (P. aeruginosa PheRS; read-out: P. aeruginosa PheRS IC50, aminoacylation SPA, 0.08 μM enzyme): 907 µM
MIC (A.baumannii572 sensitive; A.baumannii572 sensitive): >128 µg/mL
MIC S. aureus Sensitive SH1000 ([1]; S. aureus SH1000 sensitive strain): >128 µg/mL
MIC [10]: >128 µg/mL
IC50 (S. pneumonia PheRS; read-out: S. pneumonia PheRS IC50, aminoacylation SPA, 0.2 μM enzyme): 685 µM
MIC ([11]; S. aureus ATCC 29213 sensitive): >128 µg/mL
MIC ([12]; E. faecalis ATCC 51299 vanB resistant): 64 µg/mL (≈ 174 µM)

CCSc1nnc(CCCn2cnc3ccccc32)n1-c1ccccc1 [16a, 1-(3-(5-(Ethylthio)-4-phenyl-4H-1,2,4-triazol-3-yl)propyl)-1H-benzimidazole]
MIC [13]: > 128 µg/mL
MIC [2, 16]: > 128 µg/mL
MIC ([3]; Salmonella enterica): > 128 µg/mL
MIC ([4]; Escherichia coli, ATCC25922): > 128 µg/mL
MIC [5, 17]: > 128 µg/mL
MIC ([6]; Proteus mirabilis, NCTC10975): > 128 µg/mL
MIC [7, 18]: > 128 µg/mL
MIC ([8]; Klebsiella pneumoniae): > 128 µg/mL
MIC [9, 19]: > 128 µg/mL
IC50 (P. aeruginosa PheRS): 343 µM
MIC [14]: ≥ 128 µg/mL
MIC (A.baumannii572 sensitive; Acinetobacter baumannii): > 128 µg/mL
MIC [1]: > 128 µg/mL
IC50 (S. pneumonia PheRS): 561 µM
MIC [11, 20]: > 128 µg/mL
MIC [12, 21]: > 128 µg/mL

CCCSc1nnc(CCCn2cnc3ccccc32)n1-c1ccccc1 [16b, 1-(3-(4-Phenyl-5-(propylthio)-4H-1,2,4-triazol-3-yl)propyl)1H-benzimidazole]
IC50 (P. aeruginosa PheRS): 375 µM
MIC [1]: > 128 µg/mL
IC50 (S. pneumonia PheRS): 390 µM

CCSc1nnc(CCCn2cnc3c(N)ncnc32)n1-c1ccccc1 [17a, 9-(3-(5-(Ethylthio)-4-phenyl-4H-1,2,4-triazol-3-yl)propyl)-9H-purin-6-amine]
MIC [2, 16]: > 128 µg/mL
MIC ([3]; Salmonella enterica): > 128 µg/mL
MIC ([4]; Escherichia coli, ATCC25922): > 128 µg/mL
MIC [5, 17]: > 128 µg/mL
MIC ([6]; Proteus mirabilis, NCTC10975): > 128 µg/mL
MIC [7, 18]: 128 µg/mL (≈ 336 µM)
MIC ([8]; Klebsiella pneumoniae): > 128 µg/mL
MIC [9, 19]: 64 µg/mL (≈ 168 µM)
IC50 (P. aeruginosa PheRS): 199 µM
MIC [14]: ≥ 128 µg/mL
MIC (A.baumannii572 sensitive; Acinetobacter baumannii): > 128 µg/mL
MIC [1]: > 128 µg/mL
IC50 (S. pneumonia PheRS): 619 µM
MIC [11, 20]: > 128 µg/mL
MIC [12, 21]: 64 µg/mL (≈ 168 µM)
MIC [15]: 32 to 64 µg/mL (≈ 84.1 to 168 µM)

CCCSc1nnc(CCCn2cnc3c(N)ncnc32)n1-c1ccccc1 [17b, 9-(3-(4-Phenyl-5-(propylthio)-4H-1,2,4-triazol-3-yl)propyl)-9H-purin-6-amine]
MIC [13]: > 128 µg/mL
MIC [2, 16]: > 128 µg/mL
MIC ([3]; Salmonella enterica): > 128 µg/mL
MIC ([4]; Escherichia coli, ATCC25922): > 128 µg/mL
MIC [5, 17]: > 128 µg/mL
MIC ([6]; Proteus mirabilis, NCTC10975): > 128 µg/mL
MIC [7, 18]: > 128 µg/mL
MIC ([8]; Klebsiella pneumoniae): > 128 µg/mL
MIC [9, 19]: > 128 µg/mL
IC50 (P. aeruginosa PheRS): 294 µM
MIC [14]: ≥ 128 µg/mL
MIC (A.baumannii572 sensitive; Acinetobacter baumannii): > 128 µg/mL
MIC [1]: > 128 µg/mL
IC50 (S. pneumonia PheRS): 686 µM
MIC [11, 20]: > 128 µg/mL
MIC [12, 21]: > 128 µg/mL

CC1(C)S[C@@H]2[C@H](NC(=O)[C@H](N)c3ccccc3)C(=O)N2[C@H]1C(=O)O [Amp, ampicillin, reference compound]
MIC [13]: 4 µg/mL (≈ 11.4 µM)
MIC [5, 17]: > 128 µg/mL
MIC ([6]; Proteus mirabilis, NCTC10975): > 128 µg/mL
MIC [7, 18]: > 128 µg/mL
MIC ([8]; Klebsiella pneumoniae): > 128 µg/mL
MIC [9, 19]: 16 µg/mL (≈ 45.8 µM)
MIC (A.baumannii572 sensitive; Acinetobacter baumannii): > 128 µg/mL
MIC [11, 20]: 4 µg/mL (≈ 11.4 µM)
